Experimental data reported in ChEMBL document CHEMBL1142785, “Synthesis of novel curcumin mimics with asymmetrical units and their anti-angiogenic activity” (Bioorg Med Chem Lett, 2005).
≈ marks a conversion by molar mass, not a printed value.

Columns and labels:
HUVEC [1] = experiment: Percentage tube formation inhibition against human umbilical vein endothelial cells(HUVEC) at a concentration of 5 ug/mL; type: functional
Summary of the method: (§1)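 HUVEC tube formation with test agent at 10, 5 or 2.5 µg/mL; total tube length per field quantified by image analysis and expressed as a percentage of the untreated control.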

Vero = experiment: Inhibitory concentration for cytotoxic activity against Vero cell line; type: functional, cell-based; details: Chlorocebus sabaeus
Summary of the method: (§2)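 […] cytotoxicity measured by MTT assay on B16, Vero, U87 and SiHa cells, run alongside HUVEC for selectivity comparison.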

[2] = Inhibitory concentration for cytotoxic activity against U87 cell line; type: functional, cell-based, U-87MG ATCC; details: Homo sapiens, U-87 MG; summary of the method: as §2
B16 = experiment: Inhibitory concentration for cytotoxic activity against B16 cell line; type: functional, cell-based; details: Mus musculus; summary of the method: as §2
HUVEC [3] = experiment: Inhibitory concentration against human umbilical vein endothelial cells(HUVEC) growth; type: functional, cell-based
Summary of the method: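 Human umbilical vein endothelial cell (HUVEC) proliferation assay; IC50 derived by nonlinear regression.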

HUVEC [4] = experiment: Percentage tube formation inhibition against human umbilical vein endothelial cells(HUVEC) at a concentration of 10 ug/mL; type: functional; summary of the method: as §1
SiHa = experiment: Inhibitory concentration for cytotoxic activity against SiHa cell line; type: functional, cell-based; details: Homo sapiens; summary of the method: as §2
HUVEC [5] = experiment: Percentage tube formation inhibition against human umbilical vein endothelial cells(HUVEC) at a concentration of 2.5 ug/mL; type: functional; summary of the method: as §1

| SMILES | inhibition at 5 µg/mL (HUVEC [1]) | IC50 (Vero) | IC50 [2] | IC50 (B16) | IC50 (HUVEC [3]) | inhibition at 10 µg/mL (HUVEC [4]) | IC50 (SiHa) | inhibition at 2.5 µg/mL (HUVEC [5]) |
| --- | --- | --- | --- | --- | --- | --- | --- | --- |
| COc1cc(/C=C/C(=O)c2cccc(NC(=O)c3ccccc3)c2)ccc1O | 48% | 3.47 µg/mL (≈ 9.29 µM) | 8.82 µg/mL (≈ 23.6 µM) | 0.82 µg/mL (≈ 2.2 µM) | 0.37 µg/mL (≈ 0.991 µM) | 69% | 4.57 µg/mL (≈ 12.2 µM) | – |
| COc1cc(/C=C/C(=O)c2cccc(NC(=O)c3cccs3)c2)ccc1O | 80% | 3.98 µg/mL (≈ 10.5 µM) | 14.7 µg/mL (≈ 38.7 µM) | 6.93 µg/mL (≈ 18.3 µM) | 0.38 µg/mL (≈ 1 µM) | 90% | 6.57 µg/mL (≈ 17.3 µM) | 71% |
| COc1cc(/C=C/C(=O)c2cccc(NC(=O)c3ccc(Cl)cc3)c2)ccc1O | 42% | 3.82 µg/mL (≈ 9.37 µM) | > 50 µg/mL | 0.59 µg/mL (≈ 1.45 µM) | 0.76 µg/mL (≈ 1.86 µM) | 66% | 2.3 µg/mL (≈ 5.64 µM) | – |
| COC(=O)C(=O)Nc1cccc(C(=O)/C=C/c2ccc(O)c(OC)c2)c1 | 20% | 3.55 µg/mL (≈ 9.99 µM) | 12.2 µg/mL (≈ 34.4 µM) | 4.41 µg/mL (≈ 12.4 µM) | 1.5 µg/mL (≈ 4.22 µM) | 43% | 7.71 µg/mL (≈ 21.7 µM) | – |
| CCCC(=O)Nc1cccc(C(=O)/C=C/c2ccc(O)c(OC)c2)c1 | 57% | 2.04 µg/mL (≈ 6.01 µM) | 5.56 µg/mL (≈ 16.4 µM) | 1.43 µg/mL (≈ 4.21 µM) | 1.27 µg/mL (≈ 3.74 µM) | 87% | 3.94 µg/mL (≈ 11.6 µM) | 40% |
| COc1cc(/C=C/C(=O)c2cccc(NC(=O)C(C)C)c2)ccc1O | 51% | 3.47 µg/mL (≈ 10.2 µM) | 8.31 µg/mL (≈ 24.5 µM) | 1.09 µg/mL (≈ 3.21 µM) | 1.44 µg/mL (≈ 4.24 µM) | 56% | 5.96 µg/mL (≈ 17.6 µM) | 11% |
| COc1cc(/C=C/C(=O)c2cccc(NC(=O)c3c(Cl)cccc3Cl)c2)ccc1O | 88% | 2.48 µg/mL (≈ 5.61 µM) | 17.8 µg/mL (≈ 40.3 µM) | 1.58 µg/mL (≈ 3.57 µM) | 0.46 µg/mL (≈ 1.04 µM) | 99% | 3.56 µg/mL (≈ 8.05 µM) | 53% |
| COc1cc(/C=C/C(=O)c2cccc(N)c2)ccc1O | 50% | 6.02 µg/mL (≈ 22.4 µM) | 7.71 µg/mL (≈ 28.6 µM) | 11.5 µg/mL (≈ 42.6 µM) | 2.87 µg/mL (≈ 10.7 µM) | 90% | 12.3 µg/mL (≈ 45.8 µM) | 20% |
| COc1cc(/C=C/C(=O)c2cccc(NC(=O)c3ccco3)c2)ccc1O | 82% | 3.11 µg/mL (≈ 8.56 µM) | 6.65 µg/mL (≈ 18.3 µM) | 5.46 µg/mL (≈ 15 µM) | 0.38 µg/mL (≈ 1.05 µM) | 100% | 0.76 µg/mL (≈ 2.09 µM) | 61% |
| COc1cc(/C=C/C(=O)c2cccc(NC(=O)c3ccc(Cl)cc3Cl)c2)ccc1O | 51% | 27.2 µg/mL (≈ 61.5 µM) | > 50 µg/mL | 12.8 µg/mL (≈ 29 µM) | 0.4 µg/mL (≈ 0.904 µM) | 70% | 34.4 µg/mL (≈ 77.8 µM) | 29% |
| COc1cc(/C=C/C(=O)c2cccc(NC(=O)c3ccc(Cl)c(Cl)c3)c2)ccc1O | 5% | > 50 µg/mL | 29.5 µg/mL (≈ 66.6 µM) | 3.88 µg/mL (≈ 8.77 µM) | 2.97 µg/mL (≈ 6.71 µM) | 45% | 25.3 µg/mL (≈ 57.2 µM) | – |
| COc1cc(/C=C/C(=O)c2cccc(NC(=O)c3cc(Cl)cc(Cl)c3)c2)ccc1O | 51% | > 50 µg/mL | > 50 µg/mL | 4.83 µg/mL (≈ 10.9 µM) | 0.75 µg/mL (≈ 1.7 µM) | 58% | 17.7 µg/mL (≈ 40 µM) | 15% |
| COc1cc(/C=C/C(=O)c2cccc(NC(C)=O)c2)ccc1O | 15% | 14.5 µg/mL (≈ 46.5 µM) | > 50 µg/mL | 3.62 µg/mL (≈ 11.6 µM) | 7.06 µg/mL (≈ 22.7 µM) | 32% | 15.8 µg/mL (≈ 50.6 µM) | – |
| CCOC(=O)C(=O)Nc1cccc(C(=O)/C=C/c2ccc(O)c(OC)c2)c1 | 45% | > 50 µg/mL | > 50 µg/mL | 7.03 µg/mL (≈ 19 µM) | 13.3 µg/mL (≈ 36 µM) | 66% | > 50 µg/mL | – |
| COc1cc(/C=C/C(=O)CC(=O)/C=C/c2ccc(O)c(OC)c2)ccc1O [CURCUMIN] | – | – | – | – | 10.8 µg/mL (≈ 29.4 µM) | – | – | – |
